Measured values taken from ChEMBL document CHEMBL1145430, “Synthesis and simple 18F-labeling of 3-fluoro-5-(2-(2-(fluoromethyl)thiazol-4-yl)ethynyl)benzonitrile as a high affinity radioligand for imaging monkey brain metabotropic glutamate subtype-5 receptors with positron emission tomography” (J Med Chem, 2007).

Columns and labels:
[1] = Stability in human brain at 50 uCi in 37 degC after 3 hrs; type: ADME, tissue-based
Summary of the method: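 Human brain tissue (1.76 g) was homogenized in ice-cold saline (3 mL), then mixed with about 50 μCi radioligand in ethanol–water 1:1. The mixture was incubated at 37 °C and sampled at 5-180 min. Samples were taken into carrier-spiked acetonitrile plus 0.5 M KF, counted and centrifuged at 10 000 g. Supernatants went to HPLC, and pellets were counted to give recovery.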

Hippocampus [2] = assay: Drug uptake in rhesus monkey hippocampus at 4 mCi, iv after 60 to 120 mins; type: ADME, organism-based, Macaca mulatta; conditions: in vivo
Summary of the method: (§1)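 Anesthetized rhesus monkey (~10 kg; ketamine, propofol, isoflurane) given [18F] radioligand 4.0 mCi i.v. Imaged on HRRT with attenuation and scatter correction. Regional time–activity curves from MRI-coregistered regions of interest, expressed as %SUV (normalized for injected activity and body weight). Hippocampal uptake averaged over 60–120 min.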

[3] = Stability in aqueous solution after 159 mins; type: physicochemical; conditions: buffer, 2.65 h
Summary of the method: (§2)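 The radioligand was dissolved in water, sampled at 34, 48 and 159 min, and analyzed at once by reverse-phase radio-HPLC (Novapak C-18, MeOH–H2O–Et3N 70:30:0.1, 2.0 mL/min). A second solution in 0.9% saline containing 0.15 mM phosphoric acid was sampled at 54 and 71 min and analyzed the same way.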

Blood = assay: Biodistribution in rhesus monkey blood at 4 mCi, iv after180 mins; type: ADME, organism-based, Macaca mulatta; conditions: in vivo, 3 h
Summary of the method: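 Anesthetized rhesus monkey given [18F] radioligand i.v. Heparinized blood drawn at 1 min intervals to 5 min, then at 10, 25, 40, 60, 90, 120 and 180 min, and kept on ice. Centrifuged 1800 g for 1.5 min. Plasma and cells γ-counted to give the partition of radioactivity into the cellular fraction.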

Hippocampus [4] = assay: Drug uptake in rhesus monkey hippocampus at 4 mCi, iv in presence of 6-methyl-2-(phenylethynyl)-pyridine after 60 to 120 mins; type: ADME, organism-based, Macaca mulatta; conditions: in vivo
Summary of the method: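 Same rhesus monkey on a separate day, given blocker 5 mg/kg i.v. in saline with 10% ethanol 15 min before [18F] radioligand (3.8 mCi i.v.). HRRT PET. Regional uptake expressed as %SUV from MRI-coregistered regions of interest, averaged over 60–120 min.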

[5] = Stability in human whole blood at 2 uCi; type: ADME, tissue-based; conditions: read-out: Stability
Summary of the method: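 Radioligand (2 μCi) was added to human whole blood (2.0 mL) at 23 °C and sampled at 10-90 min. Each sample was mixed with acetonitrile spiked with carrier and with KF (0.5 M), counted and centrifuged at 10 000 g for 1 min. The supernatant was analyzed by radio-HPLC.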

[6] = Stability in phosphate buffered saline at pH 7.4 after 71 mins; type: physicochemical; conditions: buffer, pH 7.4, 71 min; summary of the method: as §2
[7] = Stability in rhesus monkey brain at 100 uCi in 37 degC after 90 mins; type: ADME, tissue-based, Macaca mulatta
Summary of the method: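 Monkey brain tissue (3.34 g, stored at -70 °C for 1 year) was homogenized on ice with about 100 μCi radioligand, incubated at 37 °C and sampled at 5-90 min. Samples were taken into acetonitrile spiked with carrier plus 0.5 M KF, counted and centrifuged at 10 000 g for 1 min. Supernatants went to HPLC, and pellets were counted to give recovery.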

Brain = assay: Drug uptake in rhesus monkey brain at 4 mCi, iv; type: ADME, organism-based, Macaca mulatta; conditions: in vivo; summary of the method: as §1
Striatum [8] = assay: Drug uptake in rhesus monkey striatum at 4 mCi, iv in presence of 6-methyl-2-(phenylethynyl)-pyridine after 60 to 120 mins; type: ADME, organism-based, Macaca mulatta; conditions: in vivo
Summary of the method: (§3)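 Rhesus monkey (~10 kg) anesthetized with ketamine (10 mg/kg, i.m.) and propofol (5 mg/kg, i.v.), then isoflurane 1.0-4.0% in oxygen; body temperature 37-37.5 °C. Radioligand given i.v. and imaged on HRRT PET with attenuation and scatter correction. For blockade, MPEP/MTEP (5 mg/kg, i.v., in saline with 10% ethanol) given 15 min before tracer in the same monkey. Striatal ROI expressed as %SUV (normalized to injected activity and body weight) over 60-120 min.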

Striatum [9] = assay: Drug uptake in rhesus monkey striatum at 4 mCi, iv after 60 to 120 mins; type: ADME, organism-based, Macaca mulatta; conditions: in vivo; summary of the method: as §3
Plasma = assay: Stability in rhesus monkey plasma at 5 uCi after 168 mins; type: ADME, cell-free, Macaca mulatta; conditions: 2.8 h
Summary of the method: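 Plasma was obtained by spinning whole monkey blood at 1800 g for 5 min. Plasma (1.0 mL) was incubated with 5 μCi radioligand at room temperature for 168 min, and a sample was analyzed by reverse-phase radio-HPLC.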

[10] = biological target: Metabotropic glutamate receptor 5 (Rattus norvegicus, UniProt P31424); assay: Displacement of […] from mGluR5 in rat brain membrane; type: cell membranes
Summary of the method: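 Competition binding against [³H]MPEPy in rat whole-brain membranes (minus cerebellum and brainstem), homogenized in 50 mM Tris-HCl/saline pH 7.5, pelleted at 39 800 g. Membranes 5 mg/800 µL final. Competitor from 10 mM ethanol stock, final 0.01 nM to 1 mM. Incubated 1 h at 22 °C, filtered on PEI-soaked GF/B, washed with cold saline, scintillation counted. Three determinations.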

Chain of Metabotropic glutamate receptor 5 (P31424 whole entry): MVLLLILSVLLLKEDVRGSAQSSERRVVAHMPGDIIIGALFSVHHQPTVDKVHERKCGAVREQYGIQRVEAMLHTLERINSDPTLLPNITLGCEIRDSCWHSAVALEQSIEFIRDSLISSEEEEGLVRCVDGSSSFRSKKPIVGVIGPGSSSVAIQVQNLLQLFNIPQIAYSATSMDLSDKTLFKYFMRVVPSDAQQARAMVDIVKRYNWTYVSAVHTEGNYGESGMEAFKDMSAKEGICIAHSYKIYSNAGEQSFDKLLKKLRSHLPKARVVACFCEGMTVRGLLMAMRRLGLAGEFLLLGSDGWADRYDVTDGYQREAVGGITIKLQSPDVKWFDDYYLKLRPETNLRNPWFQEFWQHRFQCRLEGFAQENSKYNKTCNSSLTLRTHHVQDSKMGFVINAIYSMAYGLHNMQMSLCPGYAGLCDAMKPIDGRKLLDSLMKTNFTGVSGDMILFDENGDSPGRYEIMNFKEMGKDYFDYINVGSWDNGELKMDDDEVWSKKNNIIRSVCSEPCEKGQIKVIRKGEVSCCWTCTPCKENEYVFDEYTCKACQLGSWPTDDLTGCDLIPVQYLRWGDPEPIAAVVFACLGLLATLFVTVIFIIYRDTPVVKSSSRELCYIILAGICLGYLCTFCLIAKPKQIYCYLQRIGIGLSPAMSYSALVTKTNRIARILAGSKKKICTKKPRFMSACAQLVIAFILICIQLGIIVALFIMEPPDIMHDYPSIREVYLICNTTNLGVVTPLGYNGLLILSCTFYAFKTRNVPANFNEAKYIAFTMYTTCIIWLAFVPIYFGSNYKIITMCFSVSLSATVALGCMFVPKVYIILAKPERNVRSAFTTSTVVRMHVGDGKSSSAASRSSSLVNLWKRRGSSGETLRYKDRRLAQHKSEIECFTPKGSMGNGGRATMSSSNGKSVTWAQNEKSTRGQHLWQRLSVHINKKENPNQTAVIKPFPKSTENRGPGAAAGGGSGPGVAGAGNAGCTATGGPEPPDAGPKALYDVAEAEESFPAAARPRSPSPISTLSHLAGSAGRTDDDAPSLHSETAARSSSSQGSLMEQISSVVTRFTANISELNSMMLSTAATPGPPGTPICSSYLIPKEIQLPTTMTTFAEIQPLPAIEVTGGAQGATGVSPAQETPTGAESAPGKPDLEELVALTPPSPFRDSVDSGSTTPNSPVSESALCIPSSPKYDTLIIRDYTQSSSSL

| remaining at 3 h, 50 uCi [1] | Drug uptake (Hippocampus [2]) | Stability [3] | Drug uptake (Blood) | Drug uptake (Hippocampus [4]) | remaining at 2 uCi [5] | Stability [6] | remaining at 1.5 h, 100 uCi [7] | Drug uptake (Brain) | Drug uptake (Striatum [8]) | Drug uptake (Striatum [9]) | Stability (Plasma) | IC50 [10] | Structure (SMILES) |
| --- | --- | --- | --- | --- | --- | --- | --- | --- | --- | --- | --- | --- | --- |
| 98.6% | 500% | Stable | 33.9% | 200% | > 98% | Stable | 98.2% | 450% | 200% | 500% | Stable | – | N#Cc1cc(F)cc(C#Cc2csc(C[18F])n2)c1 |
| – | – | – | – | – | – | – | – | – | – | – | – | 0.06 nM | N#Cc1cccc(C#Cc2csc(CF)n2)c1 |
